Data reported in article PMC3495823 (Cell Cycle, 2012).

Key:
[1] = Octanol-PBS partition coefficient; type: physicochemical; settings: n-octanol/PBS, pH 7.4
Method in brief: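 Shake-flask method: 1 mg compound was dissolved in 1 mL octanol-saturated PBS pH 7.4 and shaken with 1 mL PBS-saturated octanol for 24 h at 37°C. Phases were separated by centrifugation (10,000 rpm, 10 min) and each was analysed by LC-MS/MS. LogD7.4 was calculated from the ratio of peak AUCs, each normalized to its injection volume.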

[2] = Tissue distribution by LC-MS/MS after intraperitoneal injection; type: in vivo, mouse; settings: 20 mg/kg i.p.
Method in brief: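 Mice received 20 mg/kg in peanut oil i.p. or by oral gavage; tissues and cardiac blood were taken 1, 4 and 24 h later, with brain cortex and cerebellum at 4 h. Weighed tissues (or 30 µL serum in water) were extracted three times with dichloromethane and analysed by ESI-positive LC-MS/MS. Levels came from peak AUC against calibration curves, with internal-standard normalization for quantification; three samples per point.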

[3] = normal mice, 4 hours after injection

- logD [1]: 0.15 ± 0.002
- detection in kidney, spleen, pancreas, prostate lung and serum [2]: detected
- overall tissue and serum levels compared with VMY [2]: lower than VMY
- concentration in cerebellar tissue [2, 3]: not detected
- concentration in cortical tissue [2, 3]: not detected
Structure (SMILES): CC(C)[C@H](CO)Nc1nc(Nc2ccc(C(=O)O)c(Cl)c2)c2ncn(C(C)C)c2n1 [PVB, purvalanol B]
